Source: PMC10023369 (ACS chemical biology, 2023)
Where two headings read alike, the source gives them in different places. Where a SMILES comes first, the peptide text is derived from it. The star is where a group is joined. Cbz = O=C(OCc1ccccc1)*

Tests used:
DB cells [1] = assay: DB cell proliferation analysis; type: cell-based, human; conditions: for Reduction of cell growth compared to DMSO: 0.5 μM, 12 days
Summary of the method: (§1)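 DB cells in RPMI 1640 with 10% FBS (37 °C, 5% CO₂), seeded at 100K cells/mL in 12-well plates. Dosed with 0.01–10 μM or 0.5 μM test compound, or DMSO. Every 3 days, media exchanged, cells split back to seeding density and re-dosed, for up to 12 days. Trypan blue automated counts gave cells/mL and % viability. % proliferation relative to DMSO at each time point; EC50 from four-parameter log(inhibitor) fit.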

H3K27me3 = H3K27me3 levels by western blot in DB cells; type: cell-based, human; conditions: 3 μM for 96 hr
Summary of the method: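 H3K27me3 by western blot: DB cells seeded at 50,000 cells/well and treated with 3 μM test compound or DMSO for 96 hr. PBS-washed cells lysed in Cytobuster with protease inhibitors and benzonase. Samples boiled with reducing Laemmli buffer, separated on 4–15% gels, transferred to PVDF. Densitometry normalized to GAPDH and expressed relative to DMSO.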

[2] = biological target: PRC2 components EED and EZH2^WT/EZH2^Y641N (Homo sapiens, UniProt O75530+P40337); assay: Degradation of PRC2 components by western blot in DB cells; type: cell-based; conditions: for Degradation of EED and EZH2^WT/EZH2^Y641N at 96 hr: DB cells, 3 μM for 96 hr
tumor growth = conditions: once daily intraperitoneal administration, 150 mg/kg; cited from earlier work
[3] = system: triple negative breast cancer (TNBC) cells; conditions: cited from earlier work
[4] = Solubility observed in ternary complex assay; type: physicochemical; conditions: above 10 μM in ternary complex assay
EZH2^WT/EZH2^Y641N [5] = conditions: read-out: EZH2^WT/EZH2^Y641N DC50; DB cells; cited from earlier work
[6] = biological target: biotinylated EED and His-VHL (Homo sapiens, UniProt O75530+P40337); assay: TR-FRET ternary complex formation assay; type: binding; conditions: EED-biotin and His-VHL, dose response up to 10 μM
Summary of the method: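 Ternary complex TR-FRET: biotinylated EED (residues 1–441, 160 nM) and His-VHL (residues 1–154, 320 nM) with Eu-streptavidin (2 nM) and ULight anti-6xHis (100 nM). Buffer: 20 mM Tris pH 7.5, 150 mM NaCl, Tween 20, 2 mM DTT, 1% DMSO. 10-point three-fold series from 10 μM; 4 h in dark. Read 665/615 ratio (320 nm excitation), minus no-compound wells. Technical triplicates; two independent experiments, standard error.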

His-tagged EED = His-tagged EED (Homo sapiens, UniProt O75530); assay: EED binding TR-FRET assay; conditions: result in words
Summary of the method: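 EED binding by TR-FRET displacement of a biotinylated EED ligand (15 nM). Mix held EED-6xHis (15 nM), ULight anti-6xHis antibody (10 nM) and Eu-W1024 streptavidin (2 nM). Test compounds run as 10-point dose–response, top final concentration 10 μM. IC50 from three biological replicates ± standard deviation.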

SUZ12 = SUZ12 degradation by western blot in DB cells; type: cell-based, human; conditions: % degradation at 3 μM after 24 hr
Summary of the method: (§2)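 DB cells seeded at 800,000 cells/well and dosed from DMSO stock for 24 hr; dose–response 0.01–3 μM. Cells washed with PBS and lysed in Cytobuster with protease inhibitors and benzonase. Normalized lysate boiled with reducing Laemmli buffer, run on 4–15% gels, blotted to PVDF, detected by fluorescence or ECL. Band densitometry normalized to GAPDH, then to DMSO, gave % degradation; EED quantified from lower ~55 kDa band. DC50 from three-parameter fit; Dmax = % degradation at 3 μM, 24 hr.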

EED = EED (Homo sapiens, UniProt O75530); assay: EED degradation by western blot in DB cells; type: cell-based
Summary of the method: as §2

DB cells [7] = assay: DB cell viability; type: cell-based, human; conditions: 12 days, top concentrations tested (5 – 10 μM)
Summary of the method: as §1

Caco-2 = Caco-2 permeability assay; type: in vitro ADME
EZH2^WT/EZH2^Y641N [8] = assay: EZH2 degradation by western blot in DB cells; type: cell-based, human; conditions: % degradation at 3 μM after 24 hr
Summary of the method: as §2

biotinylated EED and His-VHL, sequence (O75530 whole entry, the tested form may be a part): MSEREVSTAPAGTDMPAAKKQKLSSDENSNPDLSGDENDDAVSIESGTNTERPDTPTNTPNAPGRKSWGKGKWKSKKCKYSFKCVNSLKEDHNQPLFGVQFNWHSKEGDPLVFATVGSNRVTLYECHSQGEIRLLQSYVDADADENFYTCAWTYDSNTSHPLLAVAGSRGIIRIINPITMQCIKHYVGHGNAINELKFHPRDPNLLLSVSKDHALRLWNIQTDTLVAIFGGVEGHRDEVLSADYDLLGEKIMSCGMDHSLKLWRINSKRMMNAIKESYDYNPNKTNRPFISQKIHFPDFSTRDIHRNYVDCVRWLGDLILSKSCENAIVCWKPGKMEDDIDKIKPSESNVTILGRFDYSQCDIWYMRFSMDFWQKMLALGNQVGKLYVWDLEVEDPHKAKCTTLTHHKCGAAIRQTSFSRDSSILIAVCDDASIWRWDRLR
biotinylated EED and His-VHL, sequence (P40337 1-154): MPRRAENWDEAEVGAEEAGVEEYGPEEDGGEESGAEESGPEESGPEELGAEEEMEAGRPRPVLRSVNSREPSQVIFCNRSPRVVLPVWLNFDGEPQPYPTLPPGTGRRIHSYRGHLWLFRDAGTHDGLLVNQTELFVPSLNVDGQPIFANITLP
EED, sequence (O75530 whole entry): as the sequence (O75530 whole entry, the tested form may be a part) above
His-tagged EED, sequence (O75530 whole entry): as the sequence (O75530 whole entry, the tested form may be a part) above

CS(=O)(=O)c1ccc(-c2cnc(NCc3ccco3)n3cnnc23)cc1 [EED226]
Reduction of cell growth compared to DMSO (DB cells [1]): 24% | Decrease in H3K27me3 levels (H3K27me3): 63%

CC(C)C[C@@H](C=O)NC(=O)[C@H](CC(C)C)NC(=O)[C@H](CC(C)C)NC(=O)OCc1ccccc1 [MG132] (Cbz-Leu-Leu-Leu-aldehyde)
Effect of proteasome inhibitor pretreatment on UNC7700 mediated PRC2 degradation ([2]; added prior to UNC7700 cell treatment): blocks PRC2 degradation

Cc1cc(C)c(CNC(=O)c2cc(-c3ccc(N4CCN(CCNC(=O)CC56CC7CC(CC(C7)C5)C6)CC4)nc3)cc3c2cnn3C(C)C)c(=O)[nH]1 [MS1943]
Tumor growth in vivo (tumor growth): suppresses tumor growth in vivo | Anti-proliferative effect in TNBC cells [3]: anti-proliferative

CCCc1cc(C)[nH]c(=O)c1CNC(=O)c1cc(-c2ccc(N3CCN(C(C)C)CC3)nc2)cc2c1cnn2C(C)C [UNC1999]
Reduction of cell growth compared to DMSO (DB cells [1]): 28% | Decrease in H3K27me3 levels (H3K27me3): 76%

Cc1ncsc1-c1ccc(CNC(=O)[C@@H]2C[C@@H](O)CN2C(=O)[C@@H](NC(=O)CCCNC(=O)c2ccc(-c3cnc(NCc4ccco4)n4cnnc34)cc2)C(C)(C)C)cc1 [UNC6852]
Degradation of EED and EZH2^WT/EZH2^Y641N at 96 hr [2]: substantial degradation of EED and EZH2^WT/EZH2^Y641N | Solubility [4]: poor solubility observed above this concentration | DC50 (EZH2^WT/EZH2^Y641N [5]): 670 ± 240 nM | PROTAC concentration at maximum peak height of ternary complex TR-FRET signal [6]: around 1 μM | Ternary complex TR-FRET signal, in words [6]: signs of a bell-shaped curve | Reduction of cell growth compared to DMSO (DB cells [1]): 8% | Decrease in H3K27me3 levels, in words (H3K27me3): only a small decrease in H3K27me3 levels

Cc1ncsc1-c1ccc(CNC(=O)[C@H]2C[C@@H](O)CN2C(=O)[C@@H](NC(=O)CCCNC(=O)c2ccc(-c3cnc(NCc4ccco4)n4cnnc34)cc2)C(C)(C)C)cc1 [UNC7043]
Ternary complex TR-FRET signal, in words [6]: do not show any increase in FRET signal

Cc1ncsc1-c1ccc(CNC(=O)[C@@H]2C[C@@H](O)CN2C(=O)[C@@H](NC(=O)C2CC(NC(=O)c3ccc(-c4cnc(NCc5ccco5)n5cnnc45)cc3)C2)C(C)(C)C)cc1 (stereo partly drawn) [UNC7700]
Degradation of EED and EZH2^WT/EZH2^Y641N at 96 hr [2]: complete degradation of EED and EZH2^WT/EZH2^Y641N | EED binding (TR-FRET IC50) (His-tagged EED): equally potent binders of EED | SUZ12 Dmax (SUZ12): 44% | EED Dmax (EED; % degradation at 3 μM after 24 hr): 84% | DC50 (EED; read-out: EED DC50, 24 hr, dose response 0.01–3 μM, western blot): 111 nM | PROTAC concentration at maximum peak height of ternary complex TR-FRET signal [6]: around 1 μM | Ternary complex TR-FRET signal, in words [6]: much weaker compared to UNC6852 | Loss in cell viability (DB cells [7]): ~30% | Reduction of cell growth compared to DMSO (DB cells [1]): 46% | EC50 (DB cells [1]; read-out: Proliferation EC50 after 9 days, 0.01 – 10 μM, 9 days): 2600 ± 1900 nM | EC50 (DB cells [1]; read-out: Proliferation EC50 after 12 days, 0.01 – 10 μM, 12 days): 790 ± 530 nM | Caco-2 permeability (Caco-2): below the limit of detection of the assay | Percent recovery in Caco-2 assay (Caco-2; from the donor compartment, cell lysate, and assay well): 79–106% | EZH2^WT/EZH2^Y641N Dmax (EZH2^WT/EZH2^Y641N [8]): 86% | Decrease in H3K27me3 levels (H3K27me3): 85%
